In ChEMBL document CHEMBL3817773, “Antibacterial activities of fluorescent nano assembled triphenylamine phosphonium ionic liquids” (Bioorg Med Chem Lett, 2016):
Calls of active or inactive are those of the source. The calls are words filed in the database; no cut-off is given here.

What was measured:
[1] = tested on: Enterococcus faecium; experiment: Antimicrobial activity against Enterococcus faecium DSMZ 20477 after 18 to 20 hrs by broth dilution method; type: functional
Procedure, shortened: (§1)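 MICs measured against a panel of ESKAPE-representative strains, including S. aureus SA1199, at concentrations up to 64 mg/L.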

[2] = tested on: Staphylococcus aureus; experiment: Antimicrobial activity against Staphylococcus aureus CIP 76.25 after 18 to 20 hrs by broth dilution method; type: functional; procedure, shortened: as §1
[3] = tested on: Staphylococcus aureus; experiment: Antimicrobial activity against Staphylococcus aureus SA1199 after 18 to 20 hrs by broth dilution method; type: functional; procedure, shortened: as §1
[4] = tested on: HepG2; experiment: Cytotoxicity against human HepG2 cells assessed as reduction in cell viability after 24 hrs by WST1 assay; type: cell-based; conditions: HepG2, 24 h
[5] = tested on: Staphylococcus aureus; experiment: Antimicrobial activity against multi-drug resistant Staphylococcus aureus SA1199B overexpressing NorA after 18 to 20 hrs by broth dilution method; type: functional
Procedure, shortened: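 MIC read against the NorA-overproducing S. aureus SA1199B, tested alongside its isogenic parent strain SA1199. Compounds were tested at concentrations up to 64 mg/L.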

[6] = tested on: Pseudomonas aeruginosa; experiment: Antimicrobial activity against Pseudomonas aeruginosa CIP 100720 after 18 to 20 hrs by broth dilution method; type: functional; procedure, shortened: as §1
[7] = tested on: Klebsiella aerogenes; experiment: Antimicrobial activity against Enterobacter aerogenes ATCC 13048 after 18 to 20 hrs by broth dilution method; type: functional; procedure, shortened: as §1
[8] = tested on: Acinetobacter baumannii; experiment: Antimicrobial activity against Acinetobacter baumannii ATCC 19606 after 18 to 20 hrs by broth dilution method; type: functional; procedure, shortened: as §1
[9] = tested on: Klebsiella pneumoniae; experiment: Antimicrobial activity against Klebsiella pneumoniae CIP 82.91 after 18 to 20 hrs by broth dilution method; type: functional; procedure, shortened: as §1
[10] = tested on: Escherichia coli; experiment: Antimicrobial activity against Escherichia coli CIP 54.8 after 18 to 20 hrs by broth dilution method; type: functional; procedure, shortened: as §1
[11] = tested on: Staphylococcus aureus; experiment: Bactericidal activity against Staphylococcus aureus CIP 76.25 assessed as log reduction in bacterial count at 2 mg/L after 30 mins by time kill assay relative to control; type: functional
Procedure, shortened: (§2)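 Time-kill assay on S. aureus CIP 7625 exposed to 2 mg/L, with untreated control in parallel. Viability was followed by CFU counts over time, and log10 CFU/mL reduction was read at 30 min and 2 h of incubation.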

[12] = tested on: Staphylococcus aureus; experiment: Drug uptake in Staphylococcus aureus CIP 76.25 at 2 mg/L after 1.7 to 35 sec by phase contrast microscopic analysis; type: ADME, organism-based; conditions: in vivo
[13] = tested on: Staphylococcus aureus; experiment: Drug uptake in Staphylococcus aureus CIP 76.25 at 2 mg/L after 1.7 to 35 sec by fluorescence microscopic analysis; type: ADME, organism-based; conditions: in vivo
Procedure, shortened: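 Uptake was tracked through the intrinsic fluorescence of the triphenylamine moiety, using fluorescence microscopy of bacteria during incubation to follow accumulation kinetics over seconds.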

[14] = tested on: Staphylococcus aureus; experiment: Bactericidal activity against Staphylococcus aureus CIP 76.25 assessed as log reduction in bacterial count at 2 mg/L after 2 hrs by time kill assay relative to control; type: functional; procedure, shortened: as §2
[15] = tested on: Staphylococcus aureus; experiment: Inhibition of metabolic activity in Staphylococcus aureus CIP 76.25 assessed as inhibition of resazurin reduction to resorufin at 2 mg/L treated for 15 mins measured over 2 to 6 hrs by CellTiter-Blue assay; type: functional, organism-based
Procedure, shortened: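 S. aureus CIP 7625 was treated 15 min with 2 mg/L, then metabolic activity was monitored as the rate of resazurin reduction to resorufin, compared with the untreated control.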

[16] = tested on: Staphylococcus aureus; experiment: Growth inhibition of Staphylococcus aureus CIP 76.25 at 2 mg/L by time kill assay relative to control; type: functional, organism-based
Procedure, shortened: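 S. aureus CIP 7625 proliferation was followed by absorbance at 600 nm, with or without 2 mg/L, against an untreated control curve.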

SMILES | MIC [1] [µg/mL] | MIC [2] [µg/mL] | MIC [3] [µg/mL] | IC50 [4] [µg/mL] | MIC [5] [µg/mL] | MIC [6] [µg/mL] | MIC [7] [µg/mL] | MIC [8] [µg/mL] | MIC [9] [µg/mL] | MIC [10] [µg/mL] | Activity [11] [log10CFU/ml] | Drug uptake [12] | Drug uptake [13] | Activity [14] [log10CFU/ml] | inhibition [15] | growth inhibition (GI) [16]
CCCC[P+](CCCC)(CCCC)CCCCCCOC.[Br-] | > 64 | > 64 | > 64 | 0.712 | > 64 | > 64 | > 64 | > 64 | > 64 | > 64 | – | – | – | – | – | –
CCCC[P+](CCCC)(CCCC)CCCCCCOCc1ccc(N(c2ccccc2)c2ccccc2)cc1.[Cl-] | 1 | 1 | 0.5 | < 0.124 | 0.5 | 32 | 16 | 16 | 16 | 16 | – | – | – | – | – | –
c1ccc(N(c2ccccc2)c2ccccc2)cc1 | > 64 | > 64 | > 64 | < 0.124 | > 64 | > 64 | > 64 | > 64 | > 64 | > 64 | – | – | – | – | – | –
CCCCCC[P+](CCCC)(CCCC)CCCC.[I-] | > 64 | > 64 | > 64 | 0.189 | > 64 | > 64 | > 64 | > 64 | > 64 | > 64 | – | – | – | – | – | –
CCCC[P+](CCCC)(CCCC)CCCCCCOCc1ccc(N(c2ccccc2)c2ccccc2)cc1.[Br-] | 1 | 0.5 | 0.5 | < 0.124 | 0.5 | > 64 | 32 | 16 | 8 | 16 | >3 | Active | Active | >4 | – | –
CCCC[P+](CCCC)(CCCC)CCCCCCOCc1ccc(N(c2ccccc2)c2ccccc2)cc1 | – | – | – | – | – | – | – | – | – | – | – | – | – | – | Active | Active
CCCCCC[P+](CCCC)(CCCC)CCCC.[Br-] | > 64 | > 64 | > 64 | < 0.124 | > 64 | > 64 | > 64 | > 64 | > 64 | > 64 | – | – | – | – | – | –
CCCC[P+](CCCC)(CCCC)CCCCCCOCc1ccc(N(c2ccccc2)c2ccccc2)cc1.[I-] | 2 | 1 | 1 | < 0.124 | 1 | 32 | 32 | 16 | 16 | 16 | – | – | – | – | – | –
CCCCCC[P+](CCCC)(CCCC)CCCC.[Cl-] | > 64 | > 64 | > 64 | 5.42 | > 64 | > 64 | > 64 | > 64 | > 64 | > 64 | – | – | – | – | – | –
